Key:
[1] = tested on: 1A9; assay: Cytotoxicity against human 1A9 cells; type: functional, cell-based
[2] = Inhibition of rat brain tubulin polymerization
Method in brief: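 Rat brain tubulin (10 µM) mixed on ice with test compound at 0.5, 1, 2 and 4 µM in 0.8 M sodium glutamate, pH 6.6, with 0.4 mM GTP. Samples then warmed to 33 °C. Polymerization followed over time as optical density at 350 nm. IC50 taken from the concentration series.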

[3] = Anticancer activity against multidrug-resistant human KBV1 cells; type: functional, cell-based; conditions: KB-V1
[4] = tested on: HCT-15; assay: Anticancer activity against multidrug-resistant human HCT15 cells; type: functional

Question: With CCC(C)[C@H](NC(=O)[C@@H]1CCCCN1C)C(=O)N[C@H](CC(=O)c1nc(C(=O)N[C@@H](Cc2ccccc2)C[C@H](C)C(=O)O)cs1)C(C)C (single isomer, unassigned) as the molecule, how does the IC50 [1] read?
Answer: Its IC50 is 25000 nM.

Question: With COc1cc([C@@H]2c3cc4c(cc3[C@H](O)[C@H]3COC(=O)[C@H]23)OCO4)cc(OC)c1OC [PODOFILOX] as the molecule, how does the IC50 [1] read?
Answer: Its IC50 is 3 nM.

Question: With CC[C@@H](C)[C@H](NC(=O)[C@H]1CCCCN1)C(=O)N[C@H](CC(=O)c1nc(C(=O)N[C@@H](Cc2ccccc2)C[C@H](C)C(=O)O)cs1)C(C)C as the molecule, how does the IC50 [1] read?
Answer: Its IC50 is 23000 nM.

Question: For CC[C@@H](C)[C@H](NC(=O)[C@@H]1CCCCN1)C(=O)N[C@H](CC(=O)c1nc(C(=O)N[C@@H](Cc2ccccc2)C[C@H](C)C(=O)O)cs1)C(C)C, which IC50 [1] is on record?
Answer: Its IC50 is 24000 nM.

Question: Which IC50 [2] does the source give for CN[C@H](C(=O)N[C@H](C(=O)N(C)[C@H](/C=C(\C)C(=O)O)C(C)C)C(C)(C)C)C(C)(C)c1ccccc1 [TALTOBULIN] here?
Answer: The IC50 was 1000 nM.

Question: What about the IC50 [1] of the same molecule?
Answer: Its IC50 is 0.03 nM.

Question: Which IC50 [1] does the source give for CCC(C)[C@H](NC(=O)[C@@H]1CCCN1C)C(=O)N[C@H](CC(=O)c1nc(C(=O)N[C@@H](Cc2ccccc2)C[C@H](C)C(=O)O)cs1)C(C)C (single isomer, unassigned) here?
Answer: Its IC50 is 18000 nM.

Question: Which IC50 [1] does the source give for CCC(C)[C@H](NC(=O)[C@@H]1CCCN1)C(=O)N[C@H](CC(=O)c1nc(C(=O)N[C@@H](Cc2ccccc2)C[C@H](C)C(=O)O)cs1)C(C)C (single isomer, unassigned) here?
Answer: The IC50 was greater than 33000 nM.

Question: What does the source list for CCC(C)[C@H](NC(=O)[C@H]1CCCCN1C)C(=O)N[C@H](CC(=O)c1nc(C(=O)N[C@@H](Cc2ccccc2)C[C@H](C)C(=O)O)cs1)C(C)C (single isomer, unassigned)?
Answer: IC50 [2]: 1800 nM; IC50 [1]: 200 nM

Question: With CCC(C)[C@H](NC(=O)[C@H]1CCCN1)C(=O)N[C@H](CC(=O)c1nc(C(=O)N[C@@H](Cc2ccccc2)C[C@H](C)C(=O)O)cs1)C(C)C (single isomer, unassigned) as the molecule, how does the IC50 [1] read?
Answer: The IC50 was greater than 33000 nM.

Question: With CCC(C)[C@H](NC(=O)[C@H]1CCCCN1C)C(=O)N(COC(=O)CC(C)C)[C@H](C[C@@H](OC(C)=O)c1nc(C(=O)N[C@@H](Cc2ccccc2)C[C@H](C)C(=O)O)cs1)C(C)C (single isomer, unassigned) [TUBULYSIN D] as the molecule, how does the IC50 [3] read?
Answer: Its IC50 is 0.31 nM.

Question: With CC[C@@H](C)[C@H](NC(=O)[C@H]1CCCCN1C)C(=O)N(COC(=O)CC(C)C)[C@H](C[C@@H](OC(C)=O)c1nc(C(=O)N[C@@H](Cc2ccc(O)cc2)C[C@H](C)C(=O)O)cs1)C(C)C [TUBULYSIN A] as the molecule, how does the GI50 [4] read?
Answer: The GI50 was 0.12 nM.

Question: With CCC(C)[C@H](NC(=O)[C@H]1CCCN1C)C(=O)N[C@H](CC(=O)c1nc(C(=O)N[C@@H](Cc2ccccc2)C[C@H](C)C(=O)O)cs1)C(C)C (single isomer, unassigned) as the molecule, how does the IC50 [2] read?
Answer: The IC50 was 1000 nM.

Question: What about the IC50 [1] of the same molecule?
Answer: The IC50 was 800 nM.

— ChEMBL document CHEMBL1144042, “Cytotoxic simplified tubulysin analogues” (J Med Chem, 2008)
